# HSF-1 act = HSF-1 activators, primary screen, NIH3T3-HGL cells, MG132 stress, luminescence, single point; hit rate 1.7% among 300,000; NIH3T3-HGL HSF-1 luciferase reporter, 8 h; 100% = twice DMSO control signal; activation, % at 9 µM;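 active = mean replicate activation of at least 50% with a set share of replicates each reaching 50%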;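 note: 0% = median of the neutral control wells and 100% = twice that signal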
# HSF1 inh = HSF1 inhibitors in luciferase reporter cells, primary screen, cell-based, NIH3T3, luminescence; NIH3T3-HGL HSE-luciferase, MG132-induced, luminescence 8 h; active compounds read low; activity change, negative = inhibition, % at 7.5 µM (by protocol); hit rate 0.77% among 300,000;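 active = more than half of replicate wells show activity change below -50%, luminescence cut by over half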;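 note: luciferase reports HSF-1 transcriptional activity via heat shock element; 0% = median of DMSO wells and -100% = zero luminescence signal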
# Hsp70 activator = Hsp70 transcriptional activators, primary screen, cell-based, HeLa, Hsp70 promoter luciferase, luminescence, 10 µM. HeLa Hsp70 promoter luciferase reporter; scaled: vehicle 0, proteasome-inhibitor control 100%. activation, % at 10 µM. hit rate 0.04% among 200,000. AID 1203, 2008;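 active = activation above the mean across all tested compounds plus 3 SD, cutoff set per campaign, cut at about 5.5% in these data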;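 note: 100% = MG132 at 30 µM as the positive control and 0% = DMSO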
# L major viab = Leishmania major promastigote growth inhibition, primary screen; Leishmania major promastigotes, resazurin fluorescence viability; inhibition, % at 10 µM; hit rate 9% among 200,000; AID 1063, 2008; in the data active = inhibition above about 50%;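 note: promastigotes grown with compound for 44 hours at 28 °C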
# T cruzi inh = inhibitors of intracellular T. cruzi growth, primary screen, luminescence, NIH3T3 host cells. inhibition, % (no concentration beside the values). hit rate 1.4% among 300,000. AID 1885, 2009. T. cruzi beta-gal in NIH3T3, 90 h;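 active = mean inhibition across valid replicates above about 55%, limit read from the data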;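 note: signal also drops with host cell toxicity which is not excluded here; 0% = plate median of DMSO wells and 100% = zero luminescence signal; higher percent means less beta-gal luminescence so fewer parasites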
#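 Incubation – ≥90 h infection period, 3 h prior cell attachment · System – NIH/3T3 fibroblasts plus reporter T. cruzi · Doses – compound pinned at 50 nL/well, DMSO · Read-out basis – percent inhibition of parasite-derived β-gal signal · Signal – luminescent β-galactosidase signal after 60 min lysis · Also added – 5000 T. cruzi trypomastigotes/well · Medium – Low-serum DMEM with 2% FBS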
# * marks the source's active call; other numbers are inactive results; ? = inconclusive; . = no result given. This is one part of a sample in which hits are shown more often than they occur.
SMILES,HSF-1 act,HSF1 inh,Hsp70 activator,L major viab,T cruzi inh
CCOc1cc(CNCCCN2CCOCC2)cc(Br)c1OCC(=O)Nc1cccc(C(F)(F)F)c1,.,.,-0.3,100.6*,-21.5
O=C(NNc1ccc(C(F)(F)F)cc1[N+](=O)[O-])c1ccc(NS(=O)(=O)c2ccc(F)cc2)cc1,15.3,0.9,-0.3,51.8*,-1.3
c1ccc(Nc2nc(-c3ccccc3)ns2)cc1,59.3*,22.5,.,.,15.8
CCc1cc(=O)[nH]c(SCCC(F)=C(F)F)n1,5.9,10.7,-0.5,-1.0,-9.8
Fc1ccc(OCc2nc(-c3cccs3)no2)cc1,64.8*,31.1,-0.1,-4.1,-12.6
O=C(NCC1CCCO1)C(c1cccs1)N(Cc1cccs1)C(=O)c1ccc(-c2ccccc2)[nH]1 (stereo not given),17.4,16.9,0.0,99.3*,7.1
C=C1C(=O)[C@@]23[C@H](O)C[C@@H]4C(C)(C)CC[C@H](O)[C@]4(C)[C@@H]2C[C@H](O)[C@@H]1[C@H]3O,-1.7,-5.1,-0.4,29.3,23.9
CC(=O)c1ccc(-n2cc(-c3ccc(C(C)(C)C)cc3)[n+]3c2SCCC3)cc1,-4.2,-11.4,-0.4,100.1*,67.7*
O=C(CNCc1cccc(Cl)c1)N1CCc2ccccc2C1,21.9,21.5,.,.,-0.7
COCCOCCn1c(/C=C/c2ccccc2)nc2ccccc21,60.0*,32.0,0.1,63.4*,9.9
O=C(CCc1ccccc1)NNC(=O)c1ccccc1C(=O)O,-3.7,2.0,-0.3,59.8*,3.9
NC(=S)N/N=C\c1c(OCc2ccccc2Cl)ccc2ccccc12,.,.,-0.3,63.7*,.
Cn1ncc(Br)c1C(=O)N1CCOCC1,54.9*,11.9,-0.4,-6.6,-13.8
CCOP(=O)(OCC)C(Nc1ccc(OC)cc1)c1ccco1 (stereo not given),-14.0,-17.4,0.0,-1.9,-9.5
COc1cccc(C(=O)Nc2sc(C(C)C)cc2C(N)=O)c1OC,-83.9,-78.8*,.,.,9.6
COc1ccccc1N=CC=C1OC(C)(C)C(C)(C)O1,15.3,7.8,-0.3,16.2,58.5*
COc1cccc(CN2CCC(C(=O)N3CCC(C)CC3)CC2)c1,-4.2,-8.5,-0.1,-1.1,-2.3
CCOC(=O)c1c(C)n(C)c2ccc(O)c(CN(CC)CC)c12,15.4,3.5,-0.2,61.9*,13.7
COc1ccc(OC)c(NC(=O)CNC(c2ccccc2)c2ccccc2)c1,62.2*,16.1,.,.,26.4
Cc1ccc(S(=O)(=O)CCC(=O)Nc2ccc(Br)cc2)cc1,-72.7,-66.9*,.,.,-5.1
CC1CCCCN1CCCNC(=O)c1ccc2c(=O)n(CCc3ccccc3)c(=O)[nH]c2c1 (stereo not given),5.0,-4.3,-0.2,23.7,-12.0
O=C(NNc1cc(N2CCOCC2)nc(N2CCOCC2)n1)C12CC3CC(CC(C3)C1)C2,-14.6,3.5,-0.2,-1.1,4.3
COCCCNCCCCOc1cccc(Br)c1,8.5,-5.7,-0.2,99.3*,35.3
Cc1ccc(OCCC(=O)OCC(=O)NC(=O)NC2CCCCC2)cc1,-8.2,-2.0,.,.,-18.5
CCN(C(=O)CSc1nc2cc(C(F)(F)F)ccc2n1Cc1ccccc1)C1CCS(=O)(=O)C1 (stereo not given),0.3,-0.4,0.3,98.2*,44.3
SMILES,HSF-1 act,HSF1 inh,Hsp70 activator,L major viab,T cruzi inh
C=CSc1sc(Cl)c(N2CCOCC2)c1[N+](=O)[O-],2.8,7.5,-0.2,1.8,-12.0
O=C(NC1CCCC1)C1CCN(C(=O)c2ccc(Cl)cc2Cl)CC1,2.4,1.9,.,.,-7.6
CN(C)S(=O)(=O)c1cccc(C(=O)NCC(C)(C)CNC(=O)c2cccc(S(=O)(=O)N(C)C)c2)c1,17.7,3.1,.,.,15.7
C=CCO/N=C/C1C(=O)CC(C)(C)CC1=O,6.3,-7.6,-0.4,37.2,-19.8
S=c1[nH]nc(COc2ccccc2)n1/N=C/C(Cl)=C/c1ccccc1,150.9*,109.4,-0.2,80.6*,12.3
CC1CCN(CCCCOc2ccccc2Br)CC1,-4.8,-9.7,0.0,99.5*,8.8
Cc1ccc(O)c(C(=O)CC(=O)c2ccc(C(C)(C)C)cc2)c1,3.7,-1.6,.,.,-5.6
CCc1nnc(NC(=O)CC23CC4CC(CC(Br)(C4)C2)C3)s1,57.9*,21.5,.,.,-0.3
CCCCOC(=O)CCc1c(C)n[nH]c1C,63.0*,21.8,.,.,-15.3
CCN(CC(=O)Nc1cccc(S(=O)(=O)N2CCOCC2)c1)Cc1ccccc1,2.5,6.6,.,.,-9.6
COc1ccc(-c2cn(CCC(=O)NCc3ccc(C)cc3)c(CCN)n2)cc1,13.9,3.4,.,.,-8.6
Cc1nn(-c2ccc(F)cc2)c(Cl)c1/C=C1\C(=O)Nc2ccccc21,?,16.6,-0.4,6.5,-26.2
CCS(=O)(=O)c1nc(S(=O)(=O)c2ccc(C)cc2)c(N2CC(C)OC(C)C2)s1 (stereo not given),22.1,11.2,.,.,13.1
COc1ccc2c(c1)CC/C(=C/c1ccncc1)C2=O,7.6,4.6,-0.3,74.9*,-38.9
CC(C)CCNC(=O)c1sc2ccc(S(=O)(=O)N3CCCCC3)cc2c1N,12.4,6.1,-0.4,11.6,-12.6
COc1ccc(-c2cn[nH]c2-c2ccc(OCc3ccc([N+](=O)[O-])cc3)cc2O)cc1OC,56.6*,29.5,.,.,52.3
CCCOc1ccc(N2CC(C(=O)Nc3ccccc3OC)CC2=O)cc1 (stereo not given),-10.4,-1.1,-0.2,0.0,0.8
Cc1ccc(-c2nc(-c3ccc(Cl)cc3)sc2CC(=O)O)c(C)c1,13.5,14.9,-0.2,-4.7,-14.9
O=C(COC(=O)c1cc[n+]([O-])cc1)Nc1cc([N+](=O)[O-])ccc1Cl,-10.5,-7.8,.,.,-2.9
COc1cccc(NC(=O)CN2CCN(c3ccc(F)cc3)CC2)c1,-4.4,4.3,-0.4,7.7,8.6
CC1CCCCC1NC(=O)/C=C/c1nc2ccccc2s1 (stereo not given),35.7,18.9,0.0,45.6,2.8
COCCN1CCN(c2c(C)c(C)nc3cc(-c4cccc(OC)c4)nn23)CC1,26.1,5.9,.,.,2.6
CC1CCCN(c2ncnc3c2cnn3-c2ccccc2)C1 (stereo not given),-67.6,-60.8*,.,.,5.9
CC(C)n1c(/C=C/c2ccccc2)nc2ccccc21,106.9*,79.1,-0.4,50.4*,0.3
COc1ccc(OCC(O)CN(CCO)CC(O)Cn2ccc3ccccc32)cc1 (stereo not given),-1.2,3.3,-0.2,-1.9,-11.8
Cc1nn(C)c(C)c1NS(=O)(=O)c1cccc(Br)c1,-12.8,-5.4,.,.,-8.5
